Results on 40 molecules are retold here after PubChem BioAssay.

Active and inactive are the calls of the source.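 How the source made its calls, unless noted: active means current rise at least 3 SD above the untreated control mean in each of two repeat wells; inactive means the rest.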

Chain of Potassium voltage-gated channel subfamily KQT member 1 (Homo sapiens) (P51787 whole entry, looked up): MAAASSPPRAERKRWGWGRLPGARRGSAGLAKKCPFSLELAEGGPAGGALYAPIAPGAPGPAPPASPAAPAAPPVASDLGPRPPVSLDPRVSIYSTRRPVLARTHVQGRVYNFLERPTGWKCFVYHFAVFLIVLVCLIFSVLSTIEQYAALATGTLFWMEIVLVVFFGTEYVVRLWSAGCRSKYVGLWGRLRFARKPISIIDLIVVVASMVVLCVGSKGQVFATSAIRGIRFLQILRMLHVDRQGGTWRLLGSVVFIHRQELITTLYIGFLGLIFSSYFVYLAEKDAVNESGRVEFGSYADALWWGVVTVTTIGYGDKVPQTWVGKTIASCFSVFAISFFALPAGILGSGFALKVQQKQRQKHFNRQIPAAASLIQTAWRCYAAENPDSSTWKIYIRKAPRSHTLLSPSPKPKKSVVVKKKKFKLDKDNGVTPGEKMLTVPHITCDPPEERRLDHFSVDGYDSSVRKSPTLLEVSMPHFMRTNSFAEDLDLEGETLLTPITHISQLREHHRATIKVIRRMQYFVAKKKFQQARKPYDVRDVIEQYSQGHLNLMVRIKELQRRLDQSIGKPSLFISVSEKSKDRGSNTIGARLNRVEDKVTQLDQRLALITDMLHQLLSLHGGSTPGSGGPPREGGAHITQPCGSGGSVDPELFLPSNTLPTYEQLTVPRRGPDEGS
Chain of Potassium voltage-gated channel subfamily KQT member 2 (Rattus norvegicus) (O88943 whole entry, looked up): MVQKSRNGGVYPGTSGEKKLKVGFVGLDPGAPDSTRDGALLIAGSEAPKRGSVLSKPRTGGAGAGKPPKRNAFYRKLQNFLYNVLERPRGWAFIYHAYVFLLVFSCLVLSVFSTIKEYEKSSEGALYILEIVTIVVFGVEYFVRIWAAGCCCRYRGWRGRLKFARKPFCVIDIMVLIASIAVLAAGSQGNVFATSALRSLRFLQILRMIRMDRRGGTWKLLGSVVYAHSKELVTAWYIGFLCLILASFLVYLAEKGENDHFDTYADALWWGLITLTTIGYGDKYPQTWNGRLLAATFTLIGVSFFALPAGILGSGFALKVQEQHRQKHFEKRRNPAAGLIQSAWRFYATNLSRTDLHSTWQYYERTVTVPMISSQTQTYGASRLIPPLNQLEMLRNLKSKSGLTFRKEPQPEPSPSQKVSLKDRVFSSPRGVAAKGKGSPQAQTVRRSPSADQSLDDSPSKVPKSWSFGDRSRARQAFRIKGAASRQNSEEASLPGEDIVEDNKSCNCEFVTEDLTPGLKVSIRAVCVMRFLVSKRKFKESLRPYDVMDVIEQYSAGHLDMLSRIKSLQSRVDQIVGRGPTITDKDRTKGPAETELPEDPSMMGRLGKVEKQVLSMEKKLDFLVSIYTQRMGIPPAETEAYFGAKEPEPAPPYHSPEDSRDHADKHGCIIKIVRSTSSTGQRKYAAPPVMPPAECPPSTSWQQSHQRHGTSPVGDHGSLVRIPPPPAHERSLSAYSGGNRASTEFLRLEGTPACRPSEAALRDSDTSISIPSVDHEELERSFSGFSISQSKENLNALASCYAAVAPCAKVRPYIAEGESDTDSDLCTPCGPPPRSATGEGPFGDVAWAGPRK

The first experiment has as its target Potassium voltage-gated channel subfamily KQT member 2 (Rattus norvegicus) (UniProt O88943). Put plainly: rat KCNQ2 channel potentiation, selectivity assay for KCNQ1 potentiator project, KCNQ2-CHO-K1 cells (AID 493009;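 active means mean duplicate potentiation above the buffer control mean plus 5 SD of buffer wells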;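 further: assay conditions were tuned for KCNQ1 rather than KCNQ2 modulators; signal is max minus min fluorescence divided by baseline after thallium stimulus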). The settings on record: FluxOR thallium flux fluorescence, at 10 µM; stronger effect = higher value, scaled: buffer 0, activator control 100.
As for `COCCCn1c(=S)[nH]c2sc3c(c2c1=O)CCCS3`, the result was inactive.
With `CC(NC(=O)CS(=O)(=O)c1ccccc1)c1ccccc1` (centres undefined), the result was inactive.
With `COc1cccc(C(=O)NNC(=O)C(=O)Nc2ccc(C)c(Cl)c2)c1`, the potentiation was 311% (active).
Same read-out and setting: to `O=C(NC(=S)Nc1cccc(Cl)c1N1CCCCC1)c1ccco1` belongs 178% (active).

A further experiment has as its target Potassium voltage-gated channel subfamily KQT member 1 (Homo sapiens) (UniProt P51787). Put plainly: KCNQ1 channel current potentiators, confirmation, orthogonal assay for KCNQ1 potentiator project, IonWorks patch clamp, KCNQ1-CHO cells (AID 493184). The settings on record: automated patch clamp current, at 10 µM; stronger effect = higher value. An outline of the steps: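 Test system: KCNQ1-expressing CHO cells. Medium: pH 7.4 external bath. Probe or stimulus: voltage step from -90 mV holding to +40 mV, 2,000 ms. Compound: 10 µM final, single point. Detection: automated perforated-patch electrophysiology. Read-out: percent current increase versus pre-compound level. Repeats: two replicates.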
Regarding `CCCn1c(=S)[nH]c2ccc(C(F)(F)F)cc21`, the result was inactive.
Still for that read-out and setting: for `Oc1ccc(C[C@@H]2CNCCN2CCc2cc(C(F)(F)F)cc(C(F)(F)F)c2)cc1` the value was “inactive”.
Still for that read-out and setting: to `O=[N+]([O-])c1ccc(Nc2ccc(Cl)cc2)nc1` belongs “inactive”; to `CCCC(=O)N1CCN(Cc2nc3cc([N+](=O)[O-])ccc3n2C)CC1`, “inactive”.
On the same count and under the same terms, to `COc1ccc(C)cc1-n1c(C)cc(C=O)c1C` belongs “inactive”; to `CCCCCC/C(C)=C1/SC(=S)NC1=O`, “inactive”; to `O=C(NNC(=O)c1ccc(Cl)c(Cl)c1)c1ccncc1`, “inactive”.
For the molecule `CN(C)c1ccc(-c2nn3c(-c4ccccc4Cl)nnc3s2)cc1`, the outcome was inactive.
For the molecule `CC(C)OC(=O)c1c(NS(=O)(=O)c2ccccc2)sc2c1CCCC2`, the outcome was inactive.
With `COC(=O)c1cn(NC(=O)Cc2ccc(Cl)c(Cl)c2)c(=O)c2ccccc12`, the result was inactive.
On to `Oc1c(N=NC(=S)Nc2ccccc2F)c2ccccc2n1Cc1ccccc1`, for which the result was inactive.
Still for that read-out and setting: for `O=C(NCc1ccccn1)c1ccc(COc2ccc(Cl)cc2)o1` the value was “inactive”; for `Cc1ccnc(NC(=O)CNC(=O)c2ccc3c(c2)OCO3)c1`, “inactive”.
Still for that read-out and setting: for `CC1=CC(=O)C=C(C)C1=NOS(=O)(=O)c1ccccc1` the value was “inactive”; for `COCCCn1c(=S)[nH]c2c(sc3ccccc32)c1=O`, “inactive”; for `O=C1/C(=C/c2cccc(F)c2)SC(=S)N1NS(=O)(=O)c1ccccc1`, “inactive”.
The same measure, in the same setting: for `COc1cc(OC)cc(C(=O)NNC(=O)C(=O)Nc2cc(OC)c(Cl)cc2OC)c1` the value was “inactive”; for `Cc1cccc(C(=O)Nc2ccccc2C(=O)NCc2cccnc2)c1`, “inactive”.
With `CCCCOC(=O)c1ccc(NC(=S)NC(=O)c2c(Cl)cnn2C)cc1`, the outcome was inactive.
Still for that read-out and setting: to `O=C(NCc1cccc(Cl)c1)c1cccc(OC2CCN(C(=O)C3CC3)CC2)c1` belongs “inactive”; to `CS(=O)(=O)N1CCN(c2ccccc2NC(=O)CSc2nnc(-c3ccco3)o2)CC1`, “inactive”.
As for `Cc1noc(C)c1COc1ccc(CC(=O)NCc2ccccc2)cc1`, the result was inactive.
The same measure, in the same setting: to `N#Cc1ccccc1Oc1ccccc1C=O` belongs “inactive”; to `C=CCCCN(Cc1ccccc1)S(=O)(=O)c1ccccc1Br`, “inactive”; to `Cc1ccccc1-n1c(C)cc(/C=N/NC(=O)c2ccncc2)c1C`, “inactive”.
Same read-out and setting: for `O=C(NC(=S)N1CCCCCC1)c1ccc(Cl)cc1Cl` the value was “inactive”; for `COc1ccc(N=Nc2ccc(O)c3ncccc23)cc1`, “inactive”.
On the same count and under the same terms, for `O=C(CN1CCOCC1)N1CCN(c2nnc(-c3ccccc3)c3ccccc23)CC1` the value was “inactive”.
As for `CCS(=O)(=O)Nc1ccc(C(=O)CC2(O)C(=O)Nc3ccccc32)cc1` (centres undefined), the outcome was inactive.
In the case of `N#CC(c1cccc(Cl)c1)c1ccc2c(C(F)(F)F)cc(C(F)(F)F)nc2n1` (centres undefined), the outcome was inactive.
On the same count and under the same terms, to `Cc1[nH]c(-c2ccccn2)nc(=S)c1Cl` belongs “inactive”; to `CCCCCCCCCCCC(=O)NC(Cc1ccc(OC)c([N+](=O)[O-])c1)C(=O)O` (centres undefined), “inactive”; to `S=c1nc[nH]c2c1sc1nc(-c3ccccc3)c3c(c12)CCCC3`, “inactive”.
On the same count and under the same terms, for `CCSc1nc(=S)cc(C)[nH]1` the value was “inactive”.
With `CCSc1nnc(NS(=O)(=O)c2ccc(OC)cc2)s1`, the result was inactive.
Turning to `CN1CCN(c2nc(-c3cccs3)cc(C(F)(F)F)n2)CC1`, the outcome was inactive.
Still for that read-out and setting: to `COCCCn1c(=S)[nH]c2sc3c(c2c1=O)CCCS3` belongs “inactive”; to `CC(NC(=O)CS(=O)(=O)c1ccccc1)c1ccccc1` (centres undefined), “inactive”; to `COc1cccc(C(=O)NNC(=O)C(=O)Nc2ccc(C)c(Cl)c2)c1`, “inactive”.
Still for that read-out and setting: to `O=C(NC(=S)Nc1cccc(Cl)c1N1CCCCC1)c1ccco1` belongs “inactive”.
